An excerpt weighted towards active compounds, which were near 1.9% of everything screened.
bovine MsrA act: activators of bovine methionine sulfoxide reductase A. purified bovine MsrA, absorbance read-out. activation, % at 10.6 µM. hit rate 0.3% among 360,000. AID 602163; in the data active = activation above about 7.5%;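 also: 0% = vehicle and 100% = reference activator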
aDG glyco act: alpha-DG glycosylation activation. AID 624168. activation, % at 10 µM. Pro5-aDG cells, alpha-DG glycosylation AlphaScreen (IIH6); 0% Pro5, 100% B10-LARGE cell signal. hit rate 0.22% among 360,000;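 active = activation of at least 8% versus controls, or a plate z-score of at least 8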;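 also: Pro5 are CHO cells carrying HIG-tagged alpha-DG that lacks glycosylation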
UCH37 DUB inh: blocks the human deubiquitinase UCH37. inhibition, % (concentration not given with the values). AID 588478. Q9Y5K5. hit rate 0.33% among 330,000. purified proteasome/UCH37, Ub-AMC cleavage fluorescence;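 active = mean inhibition over replicate wells above about 20%, limit read from the data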;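 also: 0% = compound-free wells with enzyme and 100% = wells lacking proteasome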
Target sequence (Q9Y5K5 whole entry, looked up): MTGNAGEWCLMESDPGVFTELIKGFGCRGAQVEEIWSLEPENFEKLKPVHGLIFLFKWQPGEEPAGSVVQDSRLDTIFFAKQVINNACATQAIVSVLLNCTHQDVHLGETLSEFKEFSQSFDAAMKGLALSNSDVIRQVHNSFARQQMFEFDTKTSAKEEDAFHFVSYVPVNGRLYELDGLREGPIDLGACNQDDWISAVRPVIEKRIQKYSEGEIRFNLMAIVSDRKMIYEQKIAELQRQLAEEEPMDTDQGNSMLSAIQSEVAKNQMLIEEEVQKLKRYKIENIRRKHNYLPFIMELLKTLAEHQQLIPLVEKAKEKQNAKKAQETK
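Material: Human UCH37 enzyme supplied as purified proteasome complex | Schedule: 30 min compound-proteasome preincubation then 25 min substrate reaction, room temperature | Detection: AMC fluorescence from Ub-AMC cleavage, excitation 355 nm, emission 460 nm | Benchmarks: Wells without proteasome as full block, compound-free enzyme plus substrate as uninhibited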
Vif inh: blocks HIV Vif function. inhibition, % at 7.49 µM. AID 602346. hit rate 0.35% among 340,000. HEK293T cells, Vif self-association by quenched fluorescence, imaging, 24 h; in the data active = inhibition above about 50%, passing the limit was not always enough; inconclusive = no clear call, values can overlap the other calls; inactive = below about 31%
N-glyco inh: N-linked glycosylation inhibition; D54 ERlucT glycosylation luciferase reporter, 24 h; percent of 100 nM tunicamycin response; reporter increase, % at 12.5 µM; hit rate 0.23% among 360,000; AID 588692;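 active = mean luciferase reporter signal, scaled so untreated is 0 and the glycosylation-blocking control 100, at or above a set limit in every replicate; inconclusive = mean reaches the limit but not every replicate does; inactive = mean below the limit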;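 also: luciferase carries N-glycosylation sites so blocking glycosylation raises the light; 0% = median of neutral control wells and 100% = median of 100 nM tunicamycin wells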
MsrA inhibitor: inhibitors of bovine MsrA. purified bovine MsrA, absorbance read-out. inhibition, % at 15.5 µM. hit rate 0.75% among 360,000; in the data active = inhibition above about 4.5%;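 also: 0% = vehicle wells with enzyme and 100% = reference inhibitor wells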
MsrA activ conf: bovine methionine sulfoxide reductase A activation confirmed; purified bovine MsrA, absorbance read-out; hit rate 12% among 1,000; shares compounds with bovine MsrA act; activation, % at 10.6 µM; AID 602270; in the data active = activation above about 4%;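 also: enzyme coupled to thioredoxin and thioredoxin reductase with NADPH; 0% = vehicle wells and 100% = reference activator wells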
The depositor's hits bear a star; ? = inconclusive; · = not tested or not shown.

SMILES	bovine MsrA act	aDG glyco act	UCH37 DUB inh	Vif inh	N-glyco inh	MsrA inhibitor	MsrA activ conf
C=CCNC(=S)NN=Cc1ccc(C)s1	·	·	6	·	·	·	·
S=c1[nH]nc(Nc2cccc3ccccc23)s1	8.8*	0	4	0	3	2	0
CS(=O)(=O)N(CC(=O)Nc1ccccc1C(=O)N1CCOCC1)c1ccc(Cl)cc1	-11	0	3	-3	2	0	·
CCOC(=O)CSc1nnc(-c2nnc(SCC(=O)OCC)n2CC)n1CC	7.7*	0	-2	14	1	0	0
O=C(NCCN1CCCC1)c1ccc(Cl)cc1	0	0	5	-7	0	-1	·
Fc1ccc(-c2n[nH]c(=S)n2Cc2ccccc2)cc1	-1	0	0	0	0	·	·
COc1nccc(C(F)(F)F)c1C(=O)NC(=O)Nc1ccccc1	9.5*	0	4	-11	-1	1	2
CCCCCOc1ccc(C=c2sc3nc(=O)c(-c4ccccc4)nn3c2=O)cc1OC	·	·	4	·	·	·	·
Cc1ccc(S(=O)(=O)N(CC(=O)Nc2ccccc2C(=O)O)c2ccccc2)cc1	7.8*	0	1	2	-1	2	-3
O=C(Cn1sc2ccccc2c1=O)Nc1ccccc1	7.7*	0	·	-5	1	0	2
O=C1c2ccccc2C(=O)c2c(/C=C/N3CCCCC3)ccnc21	9.7*	2	·	7	-13	1	4.3*
COc1cc(OC)c(OC)cc1C=NN(C)c1ccccc1	·	·	1	·	·	·	·
Cc1ccccc1Nc1n[nH]c(=S)s1	11*	0	·	·	3	0	1
O=C(NC(=S)NNC(=O)c1ccccc1[N+](=O)[O-])c1ccc(Br)cc1	10.0*	0	4	4	1	-2	-1
COc1nccc(C(F)(F)F)c1C(=O)NC(=O)Nc1c(C)cccc1C	-1	0	0	10	0	2	·
CCOC(=O)c1ccc(NC(=O)c2cc(F)c(F)cc2Cl)cc1	8.7*	1	-1	?	-1	1	1
O=[N+]([O-])c1ccc(-[n+]2ccc3ccccc3c2)c([N+](=O)[O-])c1	11*	0	3	-3	-2	2	3
O=C(Nc1cccnc1Cl)c1cccs1	17*	0	-1	16	1	-1	-1
COc1ccc(N2CCN(C(=O)COC(=O)/C=C/c3ccc(C(F)(F)F)cc3)CC2)cc1	-7	1	1	·	0	-1	·
CCn1c(SCC(=O)OC)nnc1-c1ccc(C)cc1	-3	0	2	-3	3	1	·
Cc1cc(C)c(S(=O)(=O)/N=C2/C=C(Sc3ncn[nH]3)C(=O)c3ccccc32)cc1C	14*	-1	·	3	-8	61*	8.0*
Cc1cc(C)cc(N(CC(=O)Nc2ccccc2C(=O)N2CCOCC2)S(C)(=O)=O)c1	9.2*	0	1	0	1	-1	-2
COc1ccccc1/C=C/C=NN1CCN(Cc2cccc3ccccc23)CC1	·	·	6	·	·	·	·
Cc1c(Cl)cccc1Nc1n[nH]c(=S)s1	9.6*	0	·	3	3	1	0
COc1ccc(C=NNC(=O)Nc2nonc2N)cc1	·	·	4	·	·	·	·
SMILES	bovine MsrA act	aDG glyco act	UCH37 DUB inh	Vif inh	N-glyco inh	MsrA inhibitor	MsrA activ conf
CS(=O)(=O)c1ccc(N)c(SSc2cc(S(C)(=O)=O)ccc2N)c1	14*	0	4	-2	1	1	9.8*
COc1cc(OC)cc(C(=O)NC2CCN(CC(=O)Nc3cccc4ccccc34)CC2)c1	8.9*	0	0	15	-2	1	-1
CCn1ncc(C=NNC(=O)c2csc3ccccc23)c1C	·	·	2	·	·	·	·
CC(C)NC(=O)N(C)C[C@@H]1OCc2cn(nn2)CCCC(=O)N([C@H](C)CO)C[C@H]1C	13*	0	·	-1	1	0	-2
NC(=NOC(=O)c1cccc(Br)c1)c1ccc([N+](=O)[O-])cc1	·	·	1	·	·	·	·
Cc1cc(C)cc(NC(=S)N2CCCC2)c1	12*	0	-1	-2	-1	1	-3
CC(=NNc1ccc(C(F)(F)F)cc1[N+](=O)[O-])C1CC1	·	·	2	·	·	·	·
CC1CCCN(C(=O)COC(=O)/C=C/c2ccc(C(F)(F)F)cc2)C1 (stereo unspecified)	8.7*	0	-1	4	1	0	-1
COC(=O)CNC(=O)c1ccccc1	-1	0	1	25	1	0	·
COc1cccc(C(=O)NC2CCN(CC(=O)Nc3cccc(C)c3C)CC2)c1	-11	0	0	3	-1	-1	·
O=C(NNC(=S)NC(=O)c1ccccc1[N+](=O)[O-])c1ccccc1Cl	-1	0	4	4	1	2	·
C[C@@H]1CN([C@H](C)CO)C(=O)CCCn2nncc2CO[C@@H]1CN(C)S(=O)(=O)c1ccc2c(c1)OCCCO2	12*	0	·	-3	-1	-2	1
COC(=O)c1sc(SC)c2c1CC(C)(C)CC2=NO	·	·	1	·	·	·	·
COc1ccc(OCC(=O)NN=c2oc3c(OC)cccc3cc2C(N)=O)cc1	·	·	-1	·	·	·	·
CCCN1C(=O)N(C)C(N(O)C(=O)NC)C1(C)C (stereo unspecified)	14*	0	2	2	2	1	0
CC1Cc2ccccc2N1C(=O)COC(=O)c1cccc(Br)c1 (stereo unspecified)	24*	0	0	9	2	1	-2
Cc1ccc(C)c(NS(=O)(=O)c2cc(C(=O)N3CCc4ccccc4C3)ccc2Cl)c1	8.2*	0	3	6	-6	0	-2
COc1ccc(NC(=O)c2cc(F)c(F)cc2Cl)cc1Cl	-5	0	4	-4	2	1	·
Cc1ncc(CO)c(C=NNC(=S)Nc2ccc(F)cc2)c1O	·	·	-74	·	·	·	·
Cc1sc(NC(=O)CN2CCCC2)nc1-c1ccc2c(c1)CCN2C(=O)c1ccc(F)cc1	12*	0	1	2	-3	-1	-3
O=C(NNC(=S)Nc1ccccc1)c1ccncc1	0	0	7	7	2	2	·
O=C1N/C(=N\N=Cc2cccs2)SC1Cc1cccc(Cl)c1Cl (stereo unspecified)	·	·	10	·	·	·	·
O=C(NN=Cc1ccc(F)c(F)c1)c1cccc(S(=O)(=O)N2CCCCC2)c1	·	·	0	·	·	·	·
CCOC(=O)NN=Cc1ccc(OC(=O)c2ccc3c(c2)OCO3)cc1	·	·	5	·	·	·	·
S=c1[nH]nc(-c2ccncc2)n1Cc1ccccc1	8.5*	0	2	23	-1	1	1
Cc1[nH]c(=O)[nH]c(=O)c1C=NNC(=O)[C@H](CC(C)C)NC(=O)OC(C)(C)C	·	·	-4	·	·	·	·
C[C@H](CO)N1C[C@H](C)[C@@H](CN(C)S(=O)(=O)c2ccc3c(c2)OCCCO3)OCc2cnnn2CCCC1=O	-1	0	·	-4	1	-2	·

Source: PubChem
